Results on 37 sequences are retold here after the EternaBench riboswitch data.

The subject of the data set is MS2 coat protein. Nature of the data set: apparent Kd, MS2 coat protein; higher = weaker binding; RNA-MaP array; FMN 200 µM where present. A digest of the protocol: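 Stalled E. coli RNA polymerase transcribed the designs on Illumina sequencing-chip clusters. SNAP-549-labelled MS2 coat protein was titrated from 0.7 or 1.5 nM, doubling to 3 µM, without and then with constant ligand, in 100 mM Tris-HCl pH 7.5, 80 mM KCl, 4 mM MgCl2, BSA, DTT, yeast tRNA and Tween-20. Per-cluster binding curves were fitted to green signal normalised to red-channel RNA signal and control-cluster median Fmax. The apparent Kd is the median of the filtered fits.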

The mark [1] stands for this setting: designed as: OFF switch for flavin mononucleotide, no ligand.
Setting [2] is: ligand present: flavin mononucleotide, designed as: OFF switch for flavin mononucleotide.
[3] abbreviates: designed as: ON switch for flavin mononucleotide, no ligand.
[4] abbreviates: ligand present: flavin mononucleotide, designed as: ON switch for flavin mononucleotide.

Turning to “AGCAUGUAAGGAUAUGCAAGUGGUACGGAUAGUACCAGAAAGCAGAAGGUACAUGAGGAUCACCCAUGUGCUCC”, the apparent Kd (as a rule, the concentration giving half-maximal binding under the conditions of the assay) under setting [1] was determined as 28.2 nM and the “apparent Kd” value under setting [2] amounted to 55.2 nM.
For “AAUAACCAAGGAUAUACAUGAGGAUCACCCAUGUGGCGUCUGCGAGCUACAUCCCUUAGUAGAAGGUGGACCAG” the same measures were 23.4 nM and 27 nM.
For “UUAUAUAGAGUGAGGAUAUGCUGGUCCUUGGAUCAGCAGAAGGCACAUGAGGAUCACCCAUGUAAUAUAUUAUU”, in that order: 22 nM and 38.2 nM.
For “UUAGGCUUCUAGAAGGCGGUCCAGCUAGAGGACCGAGGAUAUAGGCACCUAACAUGAGGAUCACCCAUGUUAGUGAUUCCUCAA”, in that order: 132 nM and 166 nM.
Consider “AAAAGACAUGAGGAUCACCCAUGUCUUCGGACAUGAGGAUAUGUACAGACUUCGGUCUGUACAGAAGGCAUGUAAA”, for which the “apparent Kd” value stood at 42.9 nM under setting [3] and 17 nM under setting [4].
For “GUAGCAUACCGAGGAUAUUCAGGGCGUGGAUAUACAUGAGGAUCACCCAUGUGGCGGAAGCCUAGGGAGAAGGCGGAAUGCUAC” the same measures were 21.3 nM and 16.8 nM.
For “UAGAUGGGAGGAUAUACAUAGAUACAGAUUCGUGUAGUGCUACAUGAGGAUCACCCAUGUAGAAGGCCCGUCUU”, the “apparent Kd” value under setting [1] amounted to 16.2 nM and the “apparent Kd” value under setting [2] was 71.9 nM.
For “GUCAGCUCGUGAGGAUAUACAUGUGCUGGAGACAGCACUAAUUAAAUCACAUGAGGAUCACCCAUGUAGAAGGCACGAGCUGAU” the same measures were 16.6 nM and 26.4 nM.
For “UCAUAACAUGAGGAUCACCCAUGUCAGGAUAUGAUACUAUGUACUUCGGUACAUAGUAUCAGAAGGGACAUACU”, in that order: 96.8 nM and 153 nM.
Take “GCUGUGGCAUGAGGAUAUGGUCUGCUUUGCAGACCAGAAGGCAUGUCAAUAGACAUGAGGAUCACCCAUGUAGUUAACACAGCA”: the “apparent Kd” value runs as follows: under setting [3], 510 nM; under setting [4], 38.6 nM.
For “UUUGUCUGUGUGAGGAUAUACUUUGUUUGGUCGUUGUAGAAGGCACAUGAGGAUCACCCAUGUAGUUUGUUGUG”, the “apparent Kd” value came out at 20.4 nM under setting [1] and 22.9 nM under setting [2].
Regarding “CUACCUUAUGAGAAGGCGAUCAUGAAACAUGAUCGAGGAUAUCAUGUAAACAUGAGGAUCACCCAUGUAUGGGUAUUAUGGUAC”, the “apparent Kd” value under setting [3] came to 98.5 nM and the “apparent Kd” value under setting [4] was 27.3 nM.
As for “GGGAAGUGAGGAUAUGCUGCUCGUCACUUGCGUGAUGAGUAGCAGAAGGUACAUGAGGAUCACCCAUGUAAAGA”, the “apparent Kd” value by setting is: under setting [1], 29.5 nM; under setting [2], 20.7 nM.
“UUUUAGGCAGGAUAUACAUUUUUUUUAUUAUCCUCAUUAUUACAUGAGGAUCACCCAUGUAGAAGGGCCAUUUU”: the “apparent Kd” value was 48.1 nM under setting [1] and 50.2 nM under setting [2].
For “AUAAAUCAUGUAGGAUAUGCGUGGCGAAGCUAUGCAGAAGGACAUGAGGAUCACCCAUGUCUGUCCGUCUGCGUACAGACGGAA”, in that order: 29.3 nM and 274 nM.
In the case of “UUGGACGACGUAGGAUAUGUAGGAUAUUCCUACAUGAGGAUCACCCAUGUUGACAUGGAAGAAGGACAGAAGGACGAUGUCCAU”, the “apparent Kd” value under setting [3] stood at 261 nM and the “apparent Kd” value under setting [4] turned out to be 5.57 nM.
As for “AAAAUACAUGAGGAUCACCCAUGUGAAAAUAUGGGAGGAUAUACCGAAAAAAAAAAAAAGGUAGAAGGCCCAAAAA”, the “apparent Kd” value under setting [3] worked out at 22.5 nM and the “apparent Kd” value under setting [4] came out at 32.5 nM.
“GUCAGCUCGUGAGGAUAUACGACACUGCUUCGGCAGUGUAUUAAGAUCACAUGAGGAUCACCCAUGUAGAAGGCACGAGCUGAU”: the “apparent Kd” value is 8.64 nM under setting [1] and 145 nM under setting [2].
For “GCUAGUCAUGUCAGGAUAUGCUGAACCUUGGUUCAGCAGAAGGGACAUGAGGAUCACCCAUGUGCCUAACUAGC”, in that order: 42.1 nM and 402 nM.
For “CGCACUGAUAGAGGAUAUGUUUUACAUGAGGAUCACCCAUGUGUACAUGGAUUAAUAUAUAAGUAACAGAAGGCUAUUUGUGCG” the same measures were 18.9 nM and 15.1 nM.
On to “GUAGCAUACCGAGGAUAUUCACCGGAAACGGAAACAUGAGGAUCACCCAUGUGGCGAAAGCCUUGGGAGAAGGCGGAAUGCUAC”, for which the “apparent Kd” value reads like this: under setting [3], 195 nM; under setting [4], 24.5 nM.
For the sequence “CCGGCUGCUGUGAGGAUAUGCCUGUGGGUGCGCGGGCAGAAGGCACAUGAGGAUCACCCAUGUCCUGCGGUCCC”, the “apparent Kd” value runs as follows: under setting [1], 25.7 nM; under setting [2], 50.6 nM.
For “CAGUCUACAGGAUAUACAUGAGGAUCACCCAUGUUUAUCAACUUUCAGUAAUCCAUAUGUAGAAGGGUAGACUG” the same measures were 23.9 nM and 79.1 nM.
For “UUUUUGUGAGGAUAUGCGUAGUAGAACAAUAGUACUACUACGUAGAAGGCACAUGAGGAUCACCCAUGUUCCUC”, the “apparent Kd” value under setting [1] worked out at 37.8 nM and the “apparent Kd” value under setting [2] is 254 nM.
For “UAUAUAUAGUAAGGAUAUGUAUUAAUUUUAUCAACAGAAGGUACUGACAUGAGGAUCACCCAUGUUUUAGUGUGGGCAUGUAGA” the same measures were 84 nM and 109 nM.
For “CUCGGACAUGAGGAUCACCCAUGUGAGGAUAUGGUGCUAUCGUCAUUAGACGAUUGCGUUAGAAGGCACAUUUU” the same measures were 31.4 nM and 80.1 nM.
Take “UGUCGGAGCAGAGGAUAUUACAUGAGGAUCACCCAUGUAUGAACCAAUAGCUGGAAACAGCCAUGUAAGAAGGCUGCUCCGACA”: the “apparent Kd” value reads like this: under setting [1], 157 nM; under setting [2], 543 nM.
As to “UUUGUUUGCGGAGGAUAUAUAAGUGGAUCACCCAUAGAAGGCCGACAUGAGGAUCACCCAUGUUAGACAUGAGGAUCACCCAUG”, the “apparent Kd” value under setting [1] stood at 102 nM and the “apparent Kd” value under setting [2] came out at 140 nM.
For “AAGAAGUCAGGAUAUGCAUGGCGGGACUUGCGUCGUGGCGUGCAGAAGGGACAUGAGGAUCACCCAUGUGGAGA” the same measures were 124 nM and 249 nM.
For “UGCGUGUUAGGAUAUGCCAGCGCUACCUAAGGUAGGCUGUGGUAGAAGGAACAUGAGGAUCACCCAUGUAGGAG”, in that order: 111 nM and 483 nM.
For “GUAGUGUAUGUAGGAUAUGUGAAGCAAAGCUUCACAGAAGGACAUGAGGAUCACCCAUGUAUUACAGUCAGCAAUCUGACUGUU”, in that order: 39.8 nM and 137 nM.
In the case of “CAAUUUAUAACAGGAUAUAUAAUACAAUAGUUAAUAGAAGGGUUUAAUACAUGAGGAUCACCCAUGUCAUGUGUCAUAAUUACC”, the “apparent Kd” value reads like this: under setting [1], 34.8 nM; under setting [2], 30.5 nM.
For the sequence “AGUGCGUAUGUGAGGAUAUGCUGGUCCUUGGCUCGGCAGAAGGCACAUGAGGAUCACCCAUGUGGUGUCGUACC”, the “apparent Kd” value was determined as 33 nM under setting [1] and 151 nM under setting [2].
For “AUUAAUCAGCAGGAUAUAAGUAUCUGAUGGUGGUUAGAAGGGCUGACAUGAGGAUCACCCAUGUGCUCUUCGUG”, in that order: 11.4 nM and 13.8 nM.
“ACACGAAAGUCAGGAUAUGUAUCAGCACGAUAGUUACAUGAGGAUCACCCAUGUUUCACGGGCCAACAGAAGGGACAGGGUGGC”: the “apparent Kd” value runs as follows: under setting [3], 18.4 nM; under setting [4], 7.62 nM.
As to “UGCGGUAGAGGAUAUACGUAGAAGUAGAUUCAUGUAAAACUACAUGAGGAUCACCCAUGUAGAAGGCUAUCGCU”, the “apparent Kd” value runs as follows: under setting [1], 22.9 nM; under setting [2], 230 nM.
On to “AAACACAAACAUGAGGAUCACCCAUGUUAUGAAAAUAUUGGGAGAAGGGCGAUUGCAAAGCAAUCGCAGGAUAUUCGUAUUGUG”, for which the “apparent Kd” value is 34.4 nM under setting [3] and 12.2 nM under setting [4].
